Several values for one entry are separate records, joined by “and”; a condition that tells them apart may be missing. Equal values may be shown once.
Experiments:
Felis catus [1] = species: Felis catus; assay: Compound was tested for inhibition of HCO3- dependent swelling of cat cerebrocortical slices at concentration of (10e-13) M; format: functional
How it was run: (§1)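 Cerebrocortical slices were weighed and incubated in Warburg flasks at 22 °C in medium of KCl 27, NaCl 100, glucose 10 and KH2PO4 1.2 mmol/L (27 mM K+ HEPES). HCO3- (5 mM) was added from the side arm for the final 40 min, and the compound was present throughout the 60 min. Swelling = (final − initial wet weight)/initial wet weight × 100. Two-tailed t-test versus 27 K + HCO3-.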

Felis catus [2] = species: Felis catus; assay: Compound was tested for inhibition of HCO3- dependent swelling of cat cerebrocortical slices at concentration of (10e-7) M; format: functional; how it was run: as §1
Felis catus [3] = species: Felis catus; assay: Compound was tested for inhibition of HCO3- dependent swelling of cat cerebrocortical slices at concentration of (10e-9) M; format: functional; how it was run: as §1
Felis catus [4] = species: Felis catus; assay: Compound was tested for inhibition of K+ ion uptake in cat cerebrocortical slices at concentration of (10e-8) M; format: functional
How it was run: (§2)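 Slices were incubated 60 min at 22 °C in 27 mM K+ medium with 5 mM HCO3- added for the last 40 min, with the compound present throughout. Slices were then filtered off, reweighed and homogenized (10% w/v) in 1 N perchloric acid. The supernatant was assayed for electrolytes, expressed as µmol/g initial wet weight. Two-tailed t-test versus 27 K + HCO3-.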

Felis catus [5] = species: Felis catus; assay: Compound was tested for inhibition of chloride ion uptake in cat cerebrocortical slices at concentration of (10e-12) M; format: functional; how it was run: as §2
Felis catus [6] = species: Felis catus; assay: Compound was tested for inhibition of chloride ion uptake in cat cerebrocortical slices at concentration of (10e-13) M; format: functional; how it was run: as §2
Felis catus [7] = species: Felis catus; assay: Compound was tested for inhibition of chloride ion uptake in cat cerebrocortical slices at concentration of (10e-7) M; format: functional; how it was run: as §2
Felis catus [8] = species: Felis catus; assay: Compound was tested for inhibition of chloride ion uptake in cat cerebrocortical slices at concentration of (10e-8) M; format: functional; how it was run: as §2
Felis catus [9] = species: Felis catus; assay: Compound was tested for inhibition of sodium ion uptake in cat cerebrocortical slices at concentration of (10e-10) M; format: functional
Felis catus [10] = species: Felis catus; assay: Compound was tested for inhibition of sodium ion uptake in cat cerebrocortical slices at concentration of (10e-7) M; format: functional
Felis catus [11] = species: Felis catus; assay: Compound was tested for inhibition of sodium ion uptake in cat cerebrocortical slices at concentration of (10e-11) M; format: functional
Felis catus [12] = species: Felis catus; assay: Compound was tested for inhibition of K+ ion uptake in cat cerebrocortical slices at concentration of (10e-12) M; format: functional; how it was run: as §2
Felis catus [13] = species: Felis catus; assay: Compound was tested for inhibition of K+ ion uptake in cat cerebrocortical slices at concentration of (10e-10) M; format: functional; how it was run: as §2
Felis catus [14] = species: Felis catus; assay: Compound was tested for inhibition of sodium ion uptake in cat cerebrocortical slices at concentration of (10e-12) M; format: functional
Cavia porcellus [15] = species: Cavia porcellus; assay: Compound was tested for inhibition of potassium ion uptake in guinea pig cerebrocortical slices at concentration of (10e-7) M; format: functional; how it was run: as §2
Cavia porcellus [16] = species: Cavia porcellus; assay: Compound was tested for inhibition of potassium ion uptake in guinea pig cerebrocortical slices at concentration of (10e-8) M; format: functional; how it was run: as §2
Cavia porcellus [17] = species: Cavia porcellus; assay: Compound was tested for inhibition of potassium ion uptake in guinea pig cerebrocortical slices at concentration of (10e-9) M; format: functional
Cavia porcellus [18] = species: Cavia porcellus; assay: Compound was tested for inhibition of sodium ion uptake in guinea pig cerebrocortical slices at concentration of (10e-10) M; format: functional
Cavia porcellus [19] = species: Cavia porcellus; assay: Compound was tested for inhibition of sodium ion uptake in guinea pig cerebrocortical slices at concentration of (10e-12) M; format: functional
Cavia porcellus [20] = species: Cavia porcellus; assay: Compound was tested for inhibition of sodium ion uptake in guinea pig cerebrocortical slices at concentration of (10e-6) M; format: functional
Cavia porcellus [21] = species: Cavia porcellus; assay: Compound was tested for inhibition of sodium ion uptake in guinea pig cerebrocortical slices at concentration of (10e-7) M; format: functional
Cavia porcellus [22] = species: Cavia porcellus; assay: Compound was tested for inhibition of sodium ion uptake in guinea pig cerebrocortical slices at concentration of (10e-8) M; format: functional
Cavia porcellus [23] = species: Cavia porcellus; assay: Compound was tested for inhibition of sodium ion uptake in guinea pig cerebrocortical slices at concentration of (10e-9) M; format: functional
Cavia porcellus [24] = species: Cavia porcellus; assay: Compound was tested for inhibition of HCO3- dependent swelling of guinea pig cerebrocortical slices at concentration of (10e-11) M; format: functional; how it was run: as §1
Cavia porcellus [25] = species: Cavia porcellus; assay: Compound was tested for inhibition of HCO3- dependent swelling of guinea pig cerebrocortical slices at concentration of (10e-9) M; format: functional; how it was run: as §1
Cavia porcellus [26] = species: Cavia porcellus; assay: Compound was tested for inhibition of chloride ion uptake in guinea pig cerebrocortical slices at concentration of (10e-9) M; format: functional; how it was run: as §2
Cavia porcellus [27] = species: Cavia porcellus; assay: Compound was tested for inhibition of potassium ion uptake in guinea pig cerebrocortical slices at concentration of (10e-11) M; format: functional; how it was run: as §2
Cavia porcellus [28] = species: Cavia porcellus; assay: Compound was tested for inhibition of potassium ion uptake in guinea pig cerebrocortical slices at concentration of (10e-12) M; format: functional; how it was run: as §2
Cavia porcellus [29] = species: Cavia porcellus; assay: Compound was tested for inhibition of chloride ion uptake in guinea pig cerebrocortical slices at concentration of (10e-10) M; format: functional; how it was run: as §2
Cavia porcellus [30] = species: Cavia porcellus; assay: Compound was tested for inhibition of chloride ion uptake in guinea pig cerebrocortical slices at concentration of (10e-11) M; format: functional; how it was run: as §2
Cavia porcellus [31] = species: Cavia porcellus; assay: Compound was tested for inhibition of chloride ion uptake in guinea pig cerebrocortical slices at concentration of (10e-12) M; format: functional; how it was run: as §2
Cavia porcellus [32] = species: Cavia porcellus; assay: Compound was tested for inhibition of chloride ion uptake in guinea pig cerebrocortical slices at concentration of (10e-7) M; format: functional; how it was run: as §2
Cavia porcellus [33] = species: Cavia porcellus; assay: Compound was tested for inhibition of chloride ion uptake in guinea pig cerebrocortical slices at concentration of (10e-8) M; format: functional; how it was run: as §2
Rattus norvegicus [34] = species: Rattus norvegicus; assay: Compound was tested for inhibition of chloride ion uptake in rat cerebrocortical slices at concentration of (10e-4) M; format: functional; how it was run: as §2
Rattus norvegicus [35] = species: Rattus norvegicus; assay: Compound was tested for inhibition of chloride ion uptake in rat cerebrocortical slices at concentration of (10e-6) M; format: functional; how it was run: as §2
Rattus norvegicus [36] = species: Rattus norvegicus; assay: Compound was tested for inhibition of chloride ion uptake in rat cerebrocortical slices at concentration of (10e-8) M; format: functional; how it was run: as §2
Rattus norvegicus [37] = species: Rattus norvegicus; assay: Compound was tested for inhibition of potassium ion uptake in rat cerebrocortical slices at concentration of (10e-3) M; format: functional
Rattus norvegicus [38] = species: Rattus norvegicus; assay: Compound was tested for inhibition of potassium ion uptake in rat cerebrocortical slices at concentration of (10e-8) M; format: functional
Rattus norvegicus [39] = species: Rattus norvegicus; assay: Compound was tested for inhibition of sodium ion uptake in rat cerebrocortical slices at concentration of (10e-3) M; format: functional
Rattus norvegicus [40] = species: Rattus norvegicus; assay: Compound was tested for inhibition of sodium ion uptake in rat cerebrocortical slices at concentration of (10e-8) M; format: functional
Rattus norvegicus [41] = assay: In vivo activity in the acceleration-deceleration head injury assay at dose of 10 mg/kg; format: functional
How it was run: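 Cat acceleration-deceleration head injury model. Drug given intravenously 20 min after the acceleration-deceleration event, before the hypoxemia period. Animals were matched in pairs by sex and run together; one was randomly assigned to drug, the other served as control. Deaths were counted over 24 h after trauma, excluding animals dying during the procedure or hypoxemia. Mortality was compared by χ² analysis.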

Rattus norvegicus [42] = species: Rattus norvegicus; assay: Compound was tested for inhibition of HCO3- dependent swelling of rat cerebrocortical slices at concentration of (10e-8) M; format: functional; how it was run: as §1
Felis catus [43] = assay: In vivo activity in the acceleration-deceleration head injury assay at dose of 5 mg/kg; 7/22
Felis catus [44] = assay: In vivo activity in the acceleration-deceleration head injury assay at dose of 1 mg/kg; 14/25

Compound: CCCC12CCC(=O)C=C1c1c(cc(OCC(=O)O)c(Cl)c1Cl)C2 (single isomer, unassigned; (+))
- Swelling (Felis catus [1]): 27.3%
- Swelling (Felis catus [2]): 20%
- Swelling (Felis catus [3]): 18.3%
- Activity (Felis catus [4]): 83.8
- Activity (Felis catus [5]): 90.5
- Activity (Felis catus [6]): 98.5
- Activity (Felis catus [7]): 86.9
- Activity (Felis catus [8]): 89.1
- Activity (Felis catus [9]): 86.9
- Activity (Felis catus [10]): 86
- Activity (Felis catus [11]): 86.4
- Activity (Felis catus [12]): 90.9
- Activity (Felis catus [13]): 86.9
- Activity (Felis catus [14]): 96.4
- Activity (Cavia porcellus [15]): 88.1
- Activity (Cavia porcellus [16]): 90.8
- Activity (Cavia porcellus [17]): 95.9
- Activity (Cavia porcellus [18]): 108.3
- Activity (Cavia porcellus [19]): 104.7
- Activity (Cavia porcellus [20]): 115
- Activity (Cavia porcellus [21]): 125.4
- Activity (Cavia porcellus [22]): 108.6
- Activity (Cavia porcellus [23]): 110
- Swelling (Cavia porcellus [24]): 27.6%
- Swelling (Cavia porcellus [25]): 26.2%
- Activity (Cavia porcellus [26]): 105.2
- Activity (Cavia porcellus [27]): 88.9
- Activity (Cavia porcellus [28]): 87.7
- Activity (Cavia porcellus [29]): 101.4
- Activity (Cavia porcellus [30]): 94.8
- Activity (Cavia porcellus [31]): 100.5
- Activity (Cavia porcellus [32]): 115.4
- Activity (Cavia porcellus [33]): 103.8
- Activity (Rattus norvegicus [34]): 92.3
- Activity (Rattus norvegicus [35]): 101.5
- Activity (Rattus norvegicus [36]): 101.4
- Activity (Rattus norvegicus [37]): 60.2
- Activity (Rattus norvegicus [38]): 75.4
- Activity (Rattus norvegicus [39]): 132.4
- Activity (Rattus norvegicus [40]): 118.9
- Mortality (Rattus norvegicus [41]): 37.5% and 79%
- Swelling (Rattus norvegicus [42]): 20.9%
- Deaths (Felis catus [43]): 7
- Deaths (Felis catus [44]): 14

Source: ChEMBL document CHEMBL1123488, “Agents for the treatment of brain edema. 2. [(2,3,9,9a-Tetrahydro-3-oxo-9a-substituted-1H-fluoren-7-yl)oxy]+ ++alkanoi c acids and some of their analogues” (J Med Chem, 1986)
